# Screens deposited in PubChem by The Scripps Research Institute Molecular Screening Center.
# ARFGAP1 inh = inhibitors of rat ARFGAP1 GAP activity, primary screen, biochemical, fluorescence polarization, GDP tracer; Arfgap1-stimulated ARF1 GTP hydrolysis, GDP FP detection; 360,000 compounds, 0.26% hits; inhibition, % at 16.5 µM; AID 651572, 2012;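 active = inhibition above a per-plate limit, mean inhibition of low control wells plus 3 SD, cut at about 25% in these data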
# Target sequence (Q62848 1-136 limits assumed): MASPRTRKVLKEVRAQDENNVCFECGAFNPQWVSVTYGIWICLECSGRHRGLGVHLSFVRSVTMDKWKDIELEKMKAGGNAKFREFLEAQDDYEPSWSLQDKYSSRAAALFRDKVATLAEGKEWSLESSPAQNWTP
#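 System: truncated rat Arfgap1 GAP domain / Medium: HEPES-based buffer, pH 7.5 / Also added: N-terminally truncated human ARF1-GTP substrate / Incubation: enzyme reaction 120 min at 25 °C after 20 min preincubation / Measured by: FP of antibody-bound GDP Alexa 633 tracer, ex 620/em 688 nm / Replicates: singlicate, each compound tested once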
# sPLA2-III inh = human group III sPLA2 inhibitors, primary screen, biochemical, QFRET, BODIPY PC-A2 liposome substrate; QFRET BODIPY PC-A2 liposome hydrolysis, fluorescence; AID 743126, 2013; inhibition, % at 12.2 µM; 370,000 compounds, 0.56% hits;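 active = inhibition above mean plus 3 SD of compounds lying within the high and low control bounds, cut at about 19% in these data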
# PLC-gamma1 inh = PLC-gamma1 enzyme inhibitors, primary screen, biochemical, fluorescence, purified enzyme; 1-phosphatidylinositol 4,5-bisphosphate phosphodiesterase gamma-1 (Homo sapiens), P19174; fluorogenic substrate; inhibition, % at 12.2 µM; 370,000 compounds, 0.84% hits; AID 720700, 2013; in the data active = inhibition above about 9.5%
# PLCb3 inh = human PLC-beta3 inhibitors, primary screen, biochemical, fluorescence | 1-phosphatidylinositol 4,5-bisphosphate phosphodiesterase beta-3 (Homo sapiens), Q01970 | inhibition, % at 12.2 µM | 370,000 compounds, 0.18% hits | Purified PLC-beta3, fluorogenic substrate; in the data active = inhibition above about 11%
# ASAP1 GAP inh = inhibitors of human ASAP1 ArfGAP activity, primary screen, biochemical, fluorescence polarization | ASAP1-stimulated ARF1 GTP hydrolysis, GDP FP detection | inhibition, % at 16.5 µM | 360,000 compounds, 0.19% hits; in the data active = inhibition above about 25%
# ARFGAP1 inh conf = ARFGAP1 inhibitor hit confirmation, biochemical, fluorescence polarization, triplicate; 890 compounds, 30% hits; inhibition, % at 16.5 µM; ARFGAP1-stimulated ARF1 GTP hydrolysis, GDP tracer FP; shares compounds with ARFGAP1 inh;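 active = average inhibition over triplicates above the hit cutoff set in the earlier primary screen, cut at about 25% in these data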
# Target sequence (Q62848 whole entry, looked up): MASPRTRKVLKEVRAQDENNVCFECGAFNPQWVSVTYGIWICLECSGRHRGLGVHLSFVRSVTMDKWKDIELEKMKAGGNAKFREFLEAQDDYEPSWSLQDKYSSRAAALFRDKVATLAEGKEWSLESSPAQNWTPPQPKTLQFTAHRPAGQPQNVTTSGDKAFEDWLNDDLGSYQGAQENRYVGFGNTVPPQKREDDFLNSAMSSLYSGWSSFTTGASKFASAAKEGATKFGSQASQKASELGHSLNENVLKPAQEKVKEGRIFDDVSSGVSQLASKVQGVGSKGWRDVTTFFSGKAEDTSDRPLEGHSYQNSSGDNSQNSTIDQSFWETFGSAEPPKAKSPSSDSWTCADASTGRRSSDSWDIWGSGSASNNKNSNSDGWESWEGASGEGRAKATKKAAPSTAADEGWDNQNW
# Hits are given with their value; n = inactive; x = no result shown; ! = not confirmed by another sample. Only some compounds are listed: those with a hit (about 1.9% of all), similar ones and a draw of the others.
SMILES,ARFGAP1 inh,sPLA2-III inh,PLC-gamma1 inh,PLCb3 inh,ASAP1 GAP inh,ARFGAP1 inh conf
C[C@H](NC(=O)C(c1ccccc1)c1ccccc1)c1ccccc1,n,n,n,n,n,x
COc1ccc(CN2CCC(CNC(=O)NC(C)C)CC2)cc1,x,n,n,n,x,x
O=C(Nc1ccc(CN2CCOCC2)cc1)c1ccc(Br)o1,n,n,n,n,n,x
Cc1ccc2cc(CCNC(=O)C(C)(C)C)c(=O)[nH]c2c1,28,n,n,n,n,n
O=C(C(=O)N1CCC(CNS(=O)(=O)c2ccccc2OC(F)(F)F)CC1)c1cccs1,n,n,n,n,n,x
CNC(C)C#Cc1ccc2sc3cccc(OC)c3c(=O)c2c1 (stereo not given),28,n,n,n,n,n
C[C@@H]1CCCCO[C@H](CN(C)Cc2ccc(C(=O)O)cc2)[C@H](C)CN([C@@H](C)CO)C(=O)c2cc(NC(=O)Nc3ccc(C(F)(F)F)cc3)ccc2O1,25,n,n,n,n,n
N#Cc1c(NC(=O)C2CC(c3c(F)cccc3Cl)=NO2)sc2c1CCC2 (stereo not given),35,n,n,n,n,56
COc1cc(C)ccc1Oc1nc(-c2ccccc2O)nc2ccccc12,n,n,n,n,n,x
CCOC(=O)c1c(NC(=O)C[n+]2ccc(N(C)C)cc2)sc(C)c1C,25,n,n,n,n,n
CC(C)N1Cc2nnn(Cc3ccccc3)c2-c2cc(N3CCCC3)ccc2S1(=O)=O,x,n,n,n,x,x
C=CCn1c(C)nnc1SCC(=O)Nc1ccccc1C(=O)NC1CC1,25,n,n,n,n,n
O=C(NNC(=O)C1CCCCC1)c1ccncc1,n,n,n,n,n,x
COc1cc(Cl)c(NC2=CC(=O)C(=O)c3ccccc32)c(OC)c1,28,n,n,n,n,n
COc1ccc([C@H]2OC(=O)C[C@H]2C(=O)N2CCCC2)cc1OC,x,n,n,n,x,x
O/N=C\c1ccc2noc(-c3ccc(Cl)cc3)c2c1,25,n,n,n,n,29
Cc1ccccc1CS(=O)(=O)Cc1ccc(C(=O)Nc2ccc(F)cc2)o1,x,n,n,n,x,x
CCOc1cc(/C=C2\SC(=N)N(c3nonc3N)C2=O)ccc1OCCN1CCOCC1,32.0,n,n,n,n,37.6
CCOc1ccc2nc(NC(=O)CSc3nc4c(c(=O)n(C)c(=O)n4C)n3C(C)C)sc2c1,n,n,n,n,n,x
COCCNCc1nc2sc(C)c(-c3ccccc3)c2c(=O)[nH]1,28,n,n,n,n,n
CCC(C(=O)Nc1ccccc1N1CCCC1)c1cccc(OC)c1 (stereo not given),x,n,n,n,x,x
Cc1ccc(OCCCCN2CCCCC2)c(C)c1,n,n,n,n,n,x
O=C(N/N=C/c1ccc(Br)s1)c1ccco1,n,n,n,n,n,x
COC(=O)c1cc(C)[nH]c2c(C)cc3nc4ccccc4c3c12,41,n,n,n,n,n
COc1cccc2c1SCc1ccccc1C2CC(N)=O (stereo not given),31,n,n,n,n,n
SMILES,ARFGAP1 inh,sPLA2-III inh,PLC-gamma1 inh,PLCb3 inh,ASAP1 GAP inh,ARFGAP1 inh conf
COc1cccc(N(C)C(=O)[C@@H](C2CC2)[C@@H](O)c2ccc(Cl)cc2)c1,x,n,n,n,x,x
COc1cc(NC(=O)c2ccco2)c(C(=O)OCC(=O)c2c[nH]c3ccccc23)cc1OC,n,n,n,n,n,x
CCCOc1ccc(C(=O)N/N=C/c2c[nH]c3ccc(Br)cc23)cc1,25,n,n,n,n,n
CCCCCOC(=O)CCN1C(=O)/C(=C2\SC(=S)N(CCC(=O)OCCCCC)C2=O)SC1=S,n,n,n,n,n,x
S=C(Nc1ccccc1)Nc1nc2ccccc2n1CCOc1ccc(Br)cc1,n,n,n,n,n,x
COc1cc(C(=O)Nc2ccc3nc(N4CCN(C)CC4)cc(C)c3c2)cc(OC)c1OC,29,n,n,n,n,25
CCOP(=O)(OCC)C(NC(=O)Nc1ccc(Cl)cc1)C(N)=O (stereo not given),n,n,n,n,n,x
Cc1cccnc1Nc1nc(-c2ccc(O)cc2O)cs1,34,n,n,n,n,n
Clc1ccc2c(N/N=C/c3cccc(Br)c3)ccnc2c1,38,n,n,n,n,63
COc1cc(/C=N/Nc2ccc(C(F)(F)F)cn2)ccc1O,29,n,n,n,n,n
COc1ccc2nc(/C=N/NC(=O)[C@H](CCSC)NC(=O)OC(C)(C)C)ccc2c1,27,n,n,n,n,n
COc1ccc(-c2cc(NC=O)c3ncc(-c4ccc(C(C)=O)cc4)n3c2)cn1,29,n,n,n,n,34
c1ccc(C[n+]2c(-c3ccccc3)csc2Nc2ccccc2)cc1,n,n,n,n,n,x
COC(=O)C/C=C/[C@@H](C)[C@H](NC(=O)OCC(Cl)(Cl)Cl)c1ccc(-c2ccccc2)cc1,x,n,n,n,x,x
CN(C)/C=C/C1=C([N+](=O)[O-])C(c2cccc([N+](=O)[O-])c2)NC(=O)N1 (stereo not given),28,n,n,n,n,n
Cn1nc(-c2ccc(C(=O)Nc3cccnc3)cc2)c2ccccc2c1=O,25,n,n,n,n,n
COC(=O)[C@]12C[C@H](CC(=O)NCc3ccc(OC)c(OC)c3)C(=O)N(Cc3ccccc3)C1=C[C@H](C(C)(C)C)O[C@@H]2C,n,n,n,n,n,x
C/C(=N\NC(=S)NCc1ccccc1)c1cccs1,30,n,n,n,n,n
Cc1ncc([N+](=O)[O-])n1Cc1ccccc1,n,n,n,n,n,x
O=C(OCc1cn(Cc2ccc(F)cc2F)nn1)N1CCCC1,x,n,n,n,x,x
O=C(CCS(=O)(=O)c1cccs1)Nc1ccc(C(=O)NCc2cccs2)cc1,n,n,n,n,n,x
COc1ccc2nc(NC(=O)Cn3cnc4ccccc4c3=O)sc2c1,27,n,n,n,n,n
Cc1ccc(C(=O)NCCCNc2ccc(C(F)(F)F)cc2[N+](=O)[O-])cc1,25,n,n,n,n,n
CCOC(=O)c1[nH]c(=S)n(Cc2ccccc2)c1C(=O)OCC,n,n,n,n,n,x
